This is an account of results in ChEMBL document CHEMBL1135653, “Novel apoptosis-inducing trans-platinum piperidine derivatives: synthesis and biological characterization” (J Med Chem, 2002).

Data set [1] can be described thus: In vitro growth inhibition against C-26 cells incubated for 72 hr using cytotoxicity assay. The format is functional, cell-based, Mus musculus. Put shortly: (§1)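 Methylene blue staining assay. Exponentially growing cells plated, incubated 24 h, then drugs added at various concentrations (saline for controls), four wells per variant. Drug exposure 4, 24 or 72 h, then washed and grown in fresh medium to 72 h total. Cells fixed in 2.5% glutaraldehyde, stained with 1% MB in 0.1 M borate pH 8.5, dye extracted with 0.1 N HCl at 37 °C, OD read at 620 nm. IC50 given as mean ± SD from at least two experiments.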

The test system of data set [2] is OV-1063. Kind of data set: In vitro growth inhibition against OV-1063 cells incubated for 24 hr using cytotoxicity assay. The format is functional, cell-based, Homo sapiens. In a few lines:
as §1

Data set [3] is described as follows: In vitro growth inhibition against C-26 cells incubated for 24 hr using cytotoxicity assay. The format is functional, cell-based, Mus musculus. In a few lines:
as §1

Data set [4] concerns OV-1063. Put plainly: In vitro growth inhibition against OV-1063 cells incubated for 72 hr using cytotoxicity assay. The format is functional, cell-based, Homo sapiens. In a few lines: as §1
A short description of data set [5]: Solubility was determined in DDW(double distilled water) at 37 degrees Centigrade. The conditions noted are these: buffer. The format is physicochemical.
For data set [6], the system named is OV-1063. Kind of data set: In vitro growth inhibition against OV-1063 cells incubated for 4 hr using cytotoxicity assay. The format is functional, cell-based, Homo sapiens. In a few lines: as §1
The nature of data set [7]: In vitro growth inhibition against C-26 cells incubated for 4 hr using cytotoxicity assay. The format is functional, cell-based, Mus musculus. In a few lines:
as §1

Several values for one entry are separate records, joined by “and”; a condition that tells them apart may be missing. Equal entries are not always repeated.

Take CISPLATIN: the IC50 in data set [1] came out at 0.2 µM; with OV-1063 [2] it was 0.7 µM; in data set [3], 0.6 µM; in the data set on OV-1063 [4], 0.5 µM; in the data set on OV-1063 [6], 2 µM; in data set [7] it was 1.5 µM. The concentration in solution in data set [5] (Solubility) was 2100 µg/mL.
Regarding TRANSPLATIN, the IC50 in data set [1] was 41 µM; with OV-1063 [2], 73 µM; in data set [3] it was 46 µM; in the data set with OV-1063 [4], 52 µM; with OV-1063 [6] it was 81 µM; in data set [7] it was 64 µM. For the same substance, the Solubility in data set [5] amounted to 240 µg/mL.
On to cis-[ptcl2(NH3)(4-pic)], for which the half-maximal inhibitory concentration (IC50) in data set [1] was 11 µM and 3.7 µM; with OV-1063 [2] it was 16 µM and 5.1 µM; in data set [3], 11 µM and 4.7 µM; in the data set on OV-1063 [4], 14 µM and 4 µM; in the data set on OV-1063 [6], 18 µM and 6 µM; in data set [7], 12 µM and 5.1 µM.
Consider trans-[ptcl2(4-pic)(pip)], for which the IC50 was found to be 1.75 µM in data set [1]; 6 µM in the data set on OV-1063 [2]; 2.5 µM in data set [3]; 4.5 µM in the data set on OV-1063 [4]; 6.5 µM in the data set on OV-1063 [6]; 4.5 µM in data set [7]. Also, in data set [5], the Solubility was 30 µg/mL.
Take trans-[ptcl2(4-pic)(pz)] HCl: the half-maximal inhibitory concentration (IC50) came out at 3.5 µM in data set [1]; 6 µM in the data set on OV-1063 [2]; 4.5 µM in data set [3]; 5.1 µM in the data set on OV-1063 [4]; 7.4 µM in the data set on OV-1063 [6]; 5.5 µM in data set [7]. In data set [5], the Solubility turned out to be 7500 µg/mL.
